# Calls of active or inactive are those of the source. The calls are words filed in the database; no cut-off is given here.
# Columns and labels:
# [1] = Stability in human liver microsomes assessed as parent compound remaining at 5 uM measured after 1 hr; type: ADME, Microsome; details: read-out: Stability
# How it was run: (§1)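 Compound at 5 μM incubated 1 hour with human or rat liver microsomes (0.2 mg/mL); percent of parent remaining reported.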
# [2] = biological target: T1, Glucose-dependent insulinotropic receptor (Homo sapiens) (UniProt Q8TDV5); test: Agonist activity at recombinant human GPR119 expressed in HEK293 cells assessed as increase in intracellular cAMP accumulation measured after 30 mins relative to oleoylethanolamide; type: functional, cell-based
# T1 sequence (whole entry): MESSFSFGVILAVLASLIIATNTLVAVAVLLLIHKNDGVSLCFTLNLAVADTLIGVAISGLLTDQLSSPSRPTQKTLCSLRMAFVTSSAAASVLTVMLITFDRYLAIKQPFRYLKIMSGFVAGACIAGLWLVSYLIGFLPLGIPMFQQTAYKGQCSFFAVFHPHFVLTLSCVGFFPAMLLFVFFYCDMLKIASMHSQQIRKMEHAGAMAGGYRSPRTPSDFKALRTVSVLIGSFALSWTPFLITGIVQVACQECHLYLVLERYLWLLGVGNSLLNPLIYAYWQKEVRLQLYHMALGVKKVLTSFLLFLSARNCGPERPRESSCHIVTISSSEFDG
# [3] = Stability in rat liver microsomes assessed as parent compound remaining at 5 uM measured after 1 hr; type: ADME, Microsome; details: read-out: Stability; how it was run: as §1
# [4] = biological target: T2, Glucose-dependent insulinotropic receptor (Homo sapiens, UniProt Q8TDV5); test: Agonist activity at recombinant human GPR119 expressed in HEK293 cells assessed as increase in intracellular cAMP accumulation measured after 30 mins; type: functional, cell-based
# T2 sequence (Q8TDV5 whole entry): T1 sequence (whole entry)
# Rattus norvegicus [5] = test: Effect on plasma glucose level in Sprague-Dawley rat at 1 to 3 mg/kg, po measured after 16 hrs; type: ADME, organism-based; details: in vivo
# How it was run: (§2)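 Overnight-fasted 7-week-old Sprague-Dawley rats dosed by oral gavage; 16 h later glucose 1 g/kg given intraperitoneally. Tail-vein blood drawn before and at 10, 30, 60 min after loading; glucose followed up to 2 h. Plasma glucose by automatic analyzer, insulin by rat insulin ELISA; glucose AUC calculated.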
# Rattus norvegicus [6] = test: Hypoglycemic activity in Sprague-Dawley rat assessed as reduction in plasma glucose AUC at 1 mg/kg, po treated for 16 hrs prior to glucose stimulation and measured up to 2 hrs by IPGTT relative to control; type: functional; set-up: scale not given: the % may be the effect or the level left; how it was run: as §2
# [7] = Oral bioavailability in Sprague-Dawley rat at 3 mg/kg; type: ADME, organism-based; details: in vivo
# How it was run: (§3)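 Sprague-Dawley rats given 1 mg/kg intravenously or 3 mg/kg orally; t1/2β, CL, Vdss and MRT from IV dosing, oral bioavailability from PO dosing.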
# Cytochrome P450 3A4 = Cytochrome P450 3A4 (Homo sapiens, UniProt P08684); test: Inhibition of CYP3A4 (unknown origin); type: ADME
# Cytochrome P450 3A4, sequence (P08684 whole entry): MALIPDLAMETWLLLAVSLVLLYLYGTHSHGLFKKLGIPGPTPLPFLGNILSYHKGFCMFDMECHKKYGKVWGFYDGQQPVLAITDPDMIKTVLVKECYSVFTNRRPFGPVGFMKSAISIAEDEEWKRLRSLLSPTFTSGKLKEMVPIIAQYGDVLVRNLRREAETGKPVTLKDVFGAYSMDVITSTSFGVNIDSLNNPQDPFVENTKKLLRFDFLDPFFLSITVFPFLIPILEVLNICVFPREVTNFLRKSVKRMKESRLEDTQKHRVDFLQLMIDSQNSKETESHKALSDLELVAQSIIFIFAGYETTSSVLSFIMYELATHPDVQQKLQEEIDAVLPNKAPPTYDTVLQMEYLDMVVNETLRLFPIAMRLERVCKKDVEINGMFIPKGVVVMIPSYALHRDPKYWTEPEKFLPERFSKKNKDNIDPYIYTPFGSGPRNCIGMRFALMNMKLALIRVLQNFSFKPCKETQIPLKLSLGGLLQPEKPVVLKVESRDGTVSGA
# Cytochrome P450 2C19 = Cytochrome P450 2C19 (Homo sapiens, UniProt P33261); test: Inhibition of CYP2C19 (unknown origin); type: ADME
# Cytochrome P450 2C19, sequence (P33261 whole entry): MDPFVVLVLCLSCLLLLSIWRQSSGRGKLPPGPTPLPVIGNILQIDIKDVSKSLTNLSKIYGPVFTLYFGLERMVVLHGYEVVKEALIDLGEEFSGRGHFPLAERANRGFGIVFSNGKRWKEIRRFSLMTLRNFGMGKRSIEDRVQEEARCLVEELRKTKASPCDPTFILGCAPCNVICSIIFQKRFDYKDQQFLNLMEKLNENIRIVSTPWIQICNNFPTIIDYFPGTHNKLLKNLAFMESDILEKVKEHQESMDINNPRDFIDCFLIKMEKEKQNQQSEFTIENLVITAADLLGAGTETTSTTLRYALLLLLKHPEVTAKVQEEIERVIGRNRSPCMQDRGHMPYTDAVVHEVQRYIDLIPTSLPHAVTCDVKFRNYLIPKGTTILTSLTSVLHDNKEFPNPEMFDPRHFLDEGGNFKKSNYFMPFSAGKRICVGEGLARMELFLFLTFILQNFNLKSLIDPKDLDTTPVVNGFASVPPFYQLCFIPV
# Rattus norvegicus [8] = test: Hypoglycemic activity in Sprague-Dawley rat assessed as reduction in plasma glucose AUC at 3 mg/kg, po treated for 16 hrs prior to glucose stimulation and measured up to 2 hrs by IPGTT relative to control; type: functional; set-up: scale not given: the % may be the effect or the level left; how it was run: as §2
# [9] = Clearance in Sprague-Dawley rat at 1 mg/kg, iv; type: ADME, organism-based; details: in vivo; how it was run: as §3
# [10] = Terminal half life in Sprague-Dawley rat at 1 mg/kg, iv; type: ADME, organism-based; details: in vivo, read-out: beta t1/2 (converted); how it was run: as §3
# Cytochrome P450 2C8 = biological target: T3, Cytochrome P450 2C8 (Homo sapiens, UniProt P10632); test: Inhibition of CYP2C8 (unknown origin); type: ADME
# T3 sequence (P10632 whole entry): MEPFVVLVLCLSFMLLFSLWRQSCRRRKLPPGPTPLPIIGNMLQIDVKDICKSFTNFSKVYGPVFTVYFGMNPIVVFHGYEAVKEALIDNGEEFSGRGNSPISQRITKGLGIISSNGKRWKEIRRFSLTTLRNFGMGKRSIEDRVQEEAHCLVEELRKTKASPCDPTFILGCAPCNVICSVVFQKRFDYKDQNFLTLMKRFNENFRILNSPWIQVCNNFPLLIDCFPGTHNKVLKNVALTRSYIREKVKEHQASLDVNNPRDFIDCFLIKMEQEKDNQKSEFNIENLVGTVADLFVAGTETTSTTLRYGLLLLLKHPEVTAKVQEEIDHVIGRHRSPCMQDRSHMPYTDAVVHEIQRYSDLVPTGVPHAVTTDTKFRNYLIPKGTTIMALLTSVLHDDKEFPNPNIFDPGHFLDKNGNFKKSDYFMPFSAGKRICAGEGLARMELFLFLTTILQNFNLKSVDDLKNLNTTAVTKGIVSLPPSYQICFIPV
# Rattus norvegicus [11] = test: Hypoglycemic activity in Sprague-Dawley rat assessed as reduction in plasma glucose level at 1 to 3 mg/kg, po treated for 16 hrs prior to glucose stimulation and measured up to 2 hrs by IPGTT; type: functional, organism-based; how it was run: as §2
# [12] = MRT in Sprague-Dawley rat at 1 mg/kg, iv; type: ADME, organism-based; details: in vivo; how it was run: as §3
# Cytochrome P450 1A2 = biological target: T4, Cytochrome P450 1A2 (Homo sapiens, UniProt P05177); test: Inhibition of CYP1A2 (unknown origin); type: ADME
# T4 sequence (P05177 whole entry): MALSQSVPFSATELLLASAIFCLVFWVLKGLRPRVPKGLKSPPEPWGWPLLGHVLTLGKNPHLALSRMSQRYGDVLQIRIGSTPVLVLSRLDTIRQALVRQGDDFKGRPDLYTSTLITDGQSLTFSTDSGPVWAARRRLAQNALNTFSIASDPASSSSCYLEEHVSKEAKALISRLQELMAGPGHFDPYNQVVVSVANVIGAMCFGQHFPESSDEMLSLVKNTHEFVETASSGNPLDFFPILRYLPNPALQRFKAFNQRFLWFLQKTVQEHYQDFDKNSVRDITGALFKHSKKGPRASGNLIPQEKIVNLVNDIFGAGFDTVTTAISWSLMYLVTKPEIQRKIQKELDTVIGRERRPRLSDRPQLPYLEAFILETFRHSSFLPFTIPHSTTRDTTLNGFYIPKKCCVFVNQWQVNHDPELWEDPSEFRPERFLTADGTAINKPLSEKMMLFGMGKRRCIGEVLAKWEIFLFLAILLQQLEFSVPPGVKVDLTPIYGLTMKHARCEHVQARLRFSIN
# [13] = Volume of distribution at steady state in Sprague-Dawley rat at 1 mg/kg, iv; type: ADME, organism-based; details: in vivo, read-out: Vdss; how it was run: as §3
# Cytochrome P450 2C9 = Cytochrome P450 2C9 (Homo sapiens, UniProt P11712); test: Inhibition of CYP2C9 (unknown origin); type: ADME
# Cytochrome P450 2C9, sequence (P11712 whole entry): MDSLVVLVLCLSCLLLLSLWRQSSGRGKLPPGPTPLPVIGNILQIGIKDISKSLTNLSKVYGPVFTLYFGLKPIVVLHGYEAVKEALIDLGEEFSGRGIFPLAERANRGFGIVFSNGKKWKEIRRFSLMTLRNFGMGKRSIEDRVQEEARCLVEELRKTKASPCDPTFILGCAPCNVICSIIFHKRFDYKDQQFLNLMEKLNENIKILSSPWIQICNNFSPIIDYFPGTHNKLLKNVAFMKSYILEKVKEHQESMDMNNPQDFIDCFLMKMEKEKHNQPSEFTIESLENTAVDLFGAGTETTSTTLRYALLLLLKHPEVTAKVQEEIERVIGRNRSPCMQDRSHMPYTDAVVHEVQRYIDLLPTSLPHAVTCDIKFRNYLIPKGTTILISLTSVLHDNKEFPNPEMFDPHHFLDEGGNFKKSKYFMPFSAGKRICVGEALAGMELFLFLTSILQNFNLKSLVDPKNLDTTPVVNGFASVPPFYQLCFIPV
# Rattus norvegicus [14] = test: Effect on plasma insulin level in Sprague-Dawley rat at 1 to 3 mg/kg, po measured after 16 hrs by ELISA; type: ADME, organism-based; details: in vivo; how it was run: as §2
# Cytochrome P450 2D6 = Cytochrome P450 2D6 (Homo sapiens, UniProt P10635); test: Inhibition of CYP2D6 (unknown origin); type: ADME
# Cytochrome P450 2D6, sequence (P10635 whole entry): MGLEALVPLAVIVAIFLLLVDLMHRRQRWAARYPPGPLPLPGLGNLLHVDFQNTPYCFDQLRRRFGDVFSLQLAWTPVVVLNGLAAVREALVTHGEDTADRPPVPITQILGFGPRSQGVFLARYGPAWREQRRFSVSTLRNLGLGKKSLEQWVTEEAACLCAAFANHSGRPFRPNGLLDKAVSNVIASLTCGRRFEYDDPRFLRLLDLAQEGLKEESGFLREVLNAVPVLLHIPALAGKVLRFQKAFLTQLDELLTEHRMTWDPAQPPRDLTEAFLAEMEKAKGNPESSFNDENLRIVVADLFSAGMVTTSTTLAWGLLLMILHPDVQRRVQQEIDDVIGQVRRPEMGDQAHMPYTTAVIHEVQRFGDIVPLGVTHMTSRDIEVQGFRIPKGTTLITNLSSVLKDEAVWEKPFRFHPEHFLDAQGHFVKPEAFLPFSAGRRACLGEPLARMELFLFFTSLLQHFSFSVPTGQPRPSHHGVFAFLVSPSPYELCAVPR
# Rattus norvegicus [15] = test: Hypoglycemic activity in Sprague-Dawley rat assessed as reduction in plasma insulin level at 1 to 3 mg/kg, po treated for 16 hrs prior to glucose stimulation and measured up to 1 hr by ELISA; type: functional, organism-based; how it was run: as §2
# [16] = Protein binding in rat plasma; type: ADME, cell-free; details: read-out: PPB (converted)
# [17] = Protein binding in human plasma; type: ADME, cell-free; details: read-out: PPB (converted)
Structure (SMILES),"remaining at 1 h, 5 µM [1]",%max [2],"remaining at 1 h, 5 µM [3]",EC50 [4],further results
CC(O[C@H]1CC[C@]2(CC1)COC(C)(C)C2)c1nc(-c2ccc(CS(C)(=O)=O)c(F)c2)no1 (mixture of isomers),62%,130%,86%,44 nM,–
C[C@@H](O[C@H]1CC[C@]2(CCC(F)(F)CO2)CC1)c1nc(-c2cc(F)c(CS(C)(=O)=O)c(F)c2)no1,98%,112%,98%,6 nM,Activity (Rattus norvegicus [5]): Non-Toxic; Activity (Rattus norvegicus [6]): 10%; bioavailability [7]: 43%; IC50 (Cytochrome P450 3A4): > 50000 nM; IC50 (Cytochrome P450 2C19): > 50000 nM; Activity (Rattus norvegicus [8]): 12%; clearance [9]: 8.33 mL/min/kg; half-life [10]: 5.1 h; IC50 (Cytochrome P450 2C8): > 50000 nM; Activity (Rattus norvegicus [11]): Active; MRT [12]: 6.4 h; IC50 (Cytochrome P450 1A2): > 50000 nM; Vd [13]: 3.5 L/kg; IC50 (Cytochrome P450 2C9): > 50000 nM; Activity (Rattus norvegicus [14]): Non-Toxic; IC50 (Cytochrome P450 2D6): > 50000 nM; Activity (Rattus norvegicus [15]): Active
C[C@@H](O[C@H]1CC[C@]2(CC1)COC(C)(C)C2)c1nc(-c2cc(F)c(CS(C)(=O)=O)cc2F)no1,–,118%,–,64 nM,–
CC(O[C@H]1CC[C@]2(CCCCO2)CC1)c1nc(-c2ccc(CS(C)(=O)=O)c(F)c2)no1 (stereo partly specified),39%,112%,64%,86 nM,–
C[C@@H](O[C@H]1CC[C@@]2(CC1)CC(F)(F)CO2)c1nc(-c2cc(F)c(CS(C)(=O)=O)c(F)c2)no1,83%,116%,85%,7 nM,–
C[C@@H](O[C@H]1CC[C@]2(CC1)COC(C)(C)C2)c1nc(-c2ccc(CS(C)(=O)=O)c(F)c2F)no1,–,77%,–,301 nM,–
CC(O[C@H]1CC[C@]2(CCCO2)CC1)c1nc(-c2ccc(CS(C)(=O)=O)c(F)c2)no1 (stereo partly specified),49%,114%,54%,720 nM,–
CC(O[C@H]1CC[C@]2(CC1)COC(C)(C)C2)c1nc(-c2ccc(CS(C)(=O)=O)cc2)no1 (mixture of isomers),–,120%,–,426 nM,–
CC(O[C@H]1CC[C@]2(CC1)COC(C)(C)C2)c1nc(-c2ccc(C(=O)N(C)C)c(F)c2)no1 (mixture of isomers),–,86%,–,2460 nM,–
C[C@@H](O[C@H]1CC[C@]2(CC1)COC(C)(C)C2)c1nc(-c2cc(F)c(CS(C)(=O)=O)c(F)c2)no1,65%,109%,83%,5 nM,fraction unbound [16]: 0.06; fraction unbound [17]: 0.035
CC(O[C@H]1CC[C@]2(CC1)COC(C)(C)C2)c1nc(-c2ccc(CC(=O)N(C)C)c(F)c2)no1 (mixture of isomers),–,131%,–,69 nM,–
CC(O[C@H]1CC[C@@]2(CC1)CC(C)(C)CO2)c1nc(-c2ccc(CS(C)(=O)=O)c(F)c2)no1 (stereo partly specified),15%,115%,55%,31 nM,–
CC1(C)C[C@]2(CC[C@H](OCc3nc(-c4ccc(S(C)(=O)=O)c(F)c4)no3)CC2)CO1,–,103%,–,261 nM,–
CC(O[C@H]1CC[C@]2(CCC(C)(C)CO2)CC1)c1nc(-c2ccc(CS(C)(=O)=O)c(F)c2)no1 (stereo partly specified),0%,109%,56%,25 nM,–
C[C@@H](O[C@H]1CC[C@@]2(CC1)CC(F)(F)CCO2)c1nc(-c2cc(F)c(CS(C)(=O)=O)c(F)c2)no1,97%,106%,91%,27 nM,–
CC(O[C@H]1CC[C@@]2(CC1)CC(C)(C)CCO2)c1nc(-c2ccc(CS(C)(=O)=O)c(F)c2)no1 (stereo partly specified),0%,113%,53%,29 nM,–
CC(O[C@H]1CC[C@]2(CC1)COC(C)(C)C2)c1nc(-c2ccc(S(C)(=O)=O)c(F)c2)no1 (mixture of isomers),–,109%,–,–,–
C[C@H](O[C@H]1CC[C@]2(CC1)COC(C)(C)C2)c1nc(-c2ccc(CS(C)(=O)=O)c(F)c2)no1,–,106%,–,430 nM,–
C[C@@H](O[C@H]1CC[C@]2(CC1)COC(C)(C)C2)c1nc(-c2ccc(CS(C)(=O)=O)c(F)c2)no1,–,106%,–,27 nM,–
